pEC50, pIC50: −log10 of the molar value. “Also recorded” adds a separate entry of the source.
Legend:
[1] = target: T1, human recombinant LPA1 receptor (Homo sapiens, UniProt Q92633); assay: Calcium flux assay, antagonism of LPA-induced calcium flux; type: cell-based; details: for pIC50: read-out: IC50, inhibition of LPA-induced calcium flux, human LPA1-expressing Chem-1 cells, 1 μM Oleoyl LPA
[2] = target: T1, human recombinant LPA1 receptor; assay: Calcium flux assay, LPA1 agonist activity; type: cell-based; details: human LPA1-expressing Chem-1 cells; for agonist activity at the LPA1 receptor (calcium flux): 0.0045–10 μM
Method in brief: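 Chem-1 stable cell line expressing human recombinant LPA1, loaded with Fluo-4 NW. Test compound, the racemic reference or oleoyl-LPA reference agonist was added as an eight-point 3-fold serial dilution starting at 10 μM (0.0045–10 μM), and calcium flux stimulation was measured. The reference agonist's EC80 was derived from its dose-response.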

[3] = target: T2, LPA3 (Homo sapiens, UniProt Q9UBY5); assay: Antagonist activity at LPA3; type: cell-based; details: read-out: IC50, antagonist activity at LPA3
T2 sequence (Q9UBY5 1-353): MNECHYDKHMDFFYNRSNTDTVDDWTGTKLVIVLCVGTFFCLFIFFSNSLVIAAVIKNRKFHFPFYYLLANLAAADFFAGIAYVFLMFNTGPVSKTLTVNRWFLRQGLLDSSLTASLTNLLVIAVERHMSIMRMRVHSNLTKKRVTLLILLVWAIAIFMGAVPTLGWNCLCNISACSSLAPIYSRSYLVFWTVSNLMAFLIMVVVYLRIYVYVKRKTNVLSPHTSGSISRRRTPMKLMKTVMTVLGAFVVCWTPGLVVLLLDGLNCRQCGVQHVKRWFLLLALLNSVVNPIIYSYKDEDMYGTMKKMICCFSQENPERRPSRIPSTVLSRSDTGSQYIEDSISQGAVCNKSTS

[4] = test system: 4T1 mouse mammary cancer cells; assay: LPA-induced cell invasion assay; type: cell-based; details: LPA 5 μM as chemoattractant; Debio 0719 1 and 5 μM; 24 h
Method in brief: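 4T1 cells were grown in DMEM with 10% FBS and penicillin/streptomycin at 37°C, 5% CO2. 2×10^5 cells were placed in the upper compartment of Matrigel-coated 8-μm filter chambers with or without test compound. LPA with 1% FBS was in the lower chamber. After 24 h at 37°C, cells that crossed the filter were fixed, stained and counted in 10 random fields (×40) and reported as cells/mm2.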

[5] = Pharmacokinetic study in male CD-1 mice; type: in vivo, mouse
Method in brief: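 Male CD-1 mice received test compound in 10% DMA, 5% Cremophor EL and 85% saline. It was given either as an intravenous 5 mg/kg bolus into the jugular vein or by oral gavage at 50 mg/kg. Retro-orbital blood was taken into sodium heparin, n=3 per time point. Plasma was spiked with methanol and lovastatin internal standard, vortexed, centrifuged and measured by LC/MS. Parameters are given as means.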

[6] = test system: 4T1 cells; assay: Orthotopic 4T1 mammary fat pad model, treatment day 0 to 14; type: in vivo, mouse
[7] = test system: 4T1 cells; assay: Orthotopic 4T1 model, adjuvant treatment day 15 to 35; type: in vivo, mouse; details: 25 or 50 mg/kg per os twice daily after tumor resection at day 14
Method in brief: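 To count disseminated tumour cells, marrow was flushed from tibias and femurs and plated in complete medium with 6-thioguanine 10 μM, which only the naturally resistant 4T1 cells survive. After two weeks the clones were fixed, stained and counted, and reported as clones/mm2.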

[8] = test system: breast cancer cell-mediated bone metastases; details: treatment of bone metastatic animals; cited from earlier work

T1 sequence (Q92633 whole entry): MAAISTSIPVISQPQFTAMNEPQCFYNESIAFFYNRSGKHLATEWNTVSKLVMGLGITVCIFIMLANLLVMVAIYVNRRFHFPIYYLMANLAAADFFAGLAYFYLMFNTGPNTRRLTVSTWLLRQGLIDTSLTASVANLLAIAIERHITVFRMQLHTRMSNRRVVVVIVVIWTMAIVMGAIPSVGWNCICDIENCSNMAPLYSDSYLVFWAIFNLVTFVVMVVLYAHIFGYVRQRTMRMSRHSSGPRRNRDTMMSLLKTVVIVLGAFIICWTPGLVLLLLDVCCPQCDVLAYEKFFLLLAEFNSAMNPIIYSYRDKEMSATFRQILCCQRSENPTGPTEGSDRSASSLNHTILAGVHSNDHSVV

Compound: Cc1noc(-c2ccc(CSCCC(=O)O)cc2)c1NC(=O)O[C@@H](C)c1ccccc1Cl [Debio 0719-425(S)]
- pIC50 [1]: 5.55
- agonist activity at the LPA1 receptor (calcium flux) [2]: no agonist activity

Compound: CCCCCCCC/C=C\CCCCCCCC(=O)OC[C@@H](O)COP(=O)(O)O [oleoyl LPA, Lysophosphatidic acid (LPA, Oleoyl C18:1), reference compound]
- pEC50 ([2]; read-out: EC50, stimulation of calcium flux): 6.31

Compound: Cc1noc(-c2ccc(CSCCC(=O)O)cc2)c1NC(=O)O[C@H](C)c1ccccc1Cl [Debio 0719]
- potency relative to Ki16425 at inhibiting LPA1-induced calcium flux ([1]; ratio of IC50 values): 2 fold
- pIC50 [1]: 7.22
- agonist activity at the LPA1 receptor (calcium flux) [2]: no agonist activity; also recorded: did not demonstrate any agonist effects
- pIC50 [3]: 6.18
- LPA-induced 4T1 cell invasion [4]: dose-dependently blocked
- tolerability after oral exposure [5]: well tolerated
- Plasma clearance ([5]; intravenous 5 mg/kg): 6.66 L/h/kg
- Time to maximum concentration ([5]; intravenous 5 mg/kg): 0.08 h
- plasma concentration by 4 h ([5]; intravenous 5 mg/kg): ~ 1 nM
- Bioavailability ([5]; oral 50 mg/kg): 14.41 % EF
- Time to maximum concentration ([5]; oral 50 mg/kg): 0.25 h
- plasma concentration by 8 h ([5]; oral 50 mg/kg): ~ 10 nM
- time of peak plasma concentration ([5]; oral 50 mg/kg): 15 min
- oral bioavailability ([5]; oral 50 mg/kg, no unit in text): 14.41
- inhibition of number of lung metastasis foci ([6]; 50 mg/kg per os twice daily, day 0 to 14, sacrifice day 35, p=0.022): 62%
- inhibition of total area of lung metastases ([6]; 50 mg/kg per os twice daily, day 0 to 14, sacrifice day 35, p=0.029): 89%
- tolerability (mouse weight gain, deleterious effects) ([6]; 25 and 50 mg/kg per os twice daily, day 0 to 14, female BALB/c mice): well tolerated; also recorded: did not induce noticeable deleterious effects
- burden (weight) of resected primary tumors vs untreated ([6]; 25 and 50 mg/kg per os twice daily, day 0 to 14, tumors resected day 14): no difference
- rescue of 4T1-DTCs from bone marrow ([6]; either high or low dose, day 0 to 14, sacrifice day 35): not able to rescue any 4T1-DTCs
- reduction in the area of lung metastasis foci ([6]; lower dosing (25 mg/kg per os twice daily), day 0 to 14, p=0.053): did not reach statistical significance
- expression of mitotic marker Ki-67 in primary tumors vs untreated ([6]; per os twice daily, day 0 to 14, immunohistochemistry): similar
- number of 4T1-DTCs rescued from bone marrow vs vehicle [7]: no statistically significant difference

Compound: Cc1noc(-c2ccc(CSCCC(=O)O)cc2)c1NC(=O)OC(C)c1ccccc1Cl (centres unmarked) [Ki16425, reference compound]
- pIC50 [1]: 6.89
- agonist activity at the LPA1 receptor (calcium flux) [2]: no agonist activity
- pIC50 [3]: 5.64
- progression of bone metastases [8]: inhibits efficiently the progression of bone metastases
